Values after ≈ are worked out from the molar mass of the structure shown.
Legend:
Mus musculus [1] = organism: Mus musculus; experiment: Days of the first positive reaction in […] mice.; assay type: functional
Summary of the method: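 Phototoxic skin reaction test in depilated female CD-1 mice. A single oral dose (gavage) or subcutaneous dose was given, followed 1 h later by 3 h of UVA exposure (320–400 nm). The regimen was repeated for up to 4 consecutive days, with initial doses of 30, 100 and 300 mg/kg. PTD50 was derived by the probit method. The first day of positive reaction and the no-effect dose were taken from the raw data.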

Mus musculus [2] = organism: Mus musculus; experiment: Number of mice which show positive phototoxic reaction in 5 mice; assay type: functional
Escherichia coli [3] = experiment: In vivo efficacy in mouse protection test in Escherichia coli Vogel administered by subcutaneous injection.; assay type: functional; details: Escherichia coli, sc; read-out: PD50
Summary of the method: (§1)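 Acute lethal systemic infections in female Charles River CD-1 mice. A single dose was given at challenge, orally by gavage or by subcutaneous injection. PD50 (median protective dose, mg/kg) was determined.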

Escherichia coli [4] = experiment: In vivo efficacy in mouse protection test in Escherichia coli Vogel dose administered orally by gavage.; assay type: functional; details: Escherichia coli, po; read-out: PD50; summary of the method: as §1
Escherichia coli [5] = experiment: Minimum inhibitory concentration (MIC) against gram negative bacteria Escherichia coli H-560.; assay type: functional; details: Escherichia coli; read-out: MIC
Summary of the method: (§2)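 MICs were determined by standard broth microtitration against 11 Gram-positive and Gram-negative organisms, in µg/mL. Values come from duplicate or triplicate experiments and are accurate to ±50%.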

Escherichia coli [6] = experiment: Minimum inhibitory concentration (MIC) against gram negative bacteria Escherichia coli Vogel.; assay type: functional; details: Escherichia coli; read-out: MIC; summary of the method: as §2
Enterobacter cloacae = experiment: Minimum inhibitory concentration (MIC) against gram negative bacteria Enterobacter cloacae MA-2646.; assay type: functional
Klebsiella pneumoniae = experiment: Minimum inhibitory concentration (MIC) against gram negative bacteria Klebsiella pneumoniae MGH-2.; assay type: functional; details: Klebsiella pneumoniae; read-out: MIC; summary of the method: as §2
Mus musculus [7] = organism: Mus musculus; experiment: Dose required to induce phototoxic reaction in 50% of mice by probit method at different dosage forms.; assay type: functional
Mus musculus [8] = organism: Mus musculus; experiment: Dose which has no effect to induce phototoxic reaction in 50% of mice by probit method.; assay type: functional
Mus musculus [9] = experiment: Maximum tolerance dose was measured for phototoxic skin reaction by po administration; assay type: functional
[10] = Minimum inhibitory concentration (MIC) against gram negative bacteria Prot. rettgeri M-1771.; assay type: functional, Providencia rettgeri; details: Providencia rettgeri; read-out: MIC; summary of the method: as §2
Pseudomonas aeruginosa = experiment: Minimum inhibitory concentration (MIC) against gram negative bacteria Pseudomonas aeruginosa UI-18.; assay type: functional; details: Pseudomonas aeruginosa; read-out: MIC; summary of the method: as §2
Staphylococcus aureus [11] = experiment: Minimum inhibitory concentration (MIC) against gram positive bacteria Staphylococcus aureus H-228.; assay type: functional; details: Staphylococcus aureus; read-out: MIC; summary of the method: as §2
Staphylococcus aureus [12] = experiment: Minimum inhibitory concentration (MIC) against gram positive bacteria Staphylococcus aureus UC-76.; assay type: functional; details: Staphylococcus aureus; read-out: MIC; summary of the method: as §2
Enterococcus faecalis = experiment: Minimum inhibitory concentration (MIC) against gram positive bacteria Streptococcus faecalis MGH-2.; assay type: functional; details: Enterococcus faecalis; read-out: MIC; summary of the method: as §2
Streptococcus pneumoniae [13] = experiment: Minimum inhibitory concentration (MIC) against gram positive bacteria Streptococcus pneumoniae SV-1.; assay type: functional; details: Streptococcus pneumoniae; read-out: MIC; summary of the method: as §2
Streptococcus pyogenes [14] = experiment: Minimum inhibitory concentration (MIC) against gram positive bacteria Streptococcus pyogenes C-203.; assay type: functional; details: Streptococcus pyogenes; read-out: MIC; summary of the method: as §2
Streptococcus pyogenes [15] = experiment: In vivo efficacy (s.c.) against Streptococcus pyogenes C-203 in mouse protection test; assay type: functional; details: Streptococcus pyogenes, sc; read-out: PD50; summary of the method: as §1
Streptococcus pyogenes [16] = experiment: In vivo efficacy (orally) against Streptococcus pyogenes C-203 in mouse protection test; assay type: functional; details: Streptococcus pyogenes, po; read-out: PD50; summary of the method: as §1
Streptococcus pneumoniae [17] = experiment: In vivo efficacy (s.c.) against Streptococcus pneumoniae SV-1 in mouse protection test; assay type: functional; details: Streptococcus pneumoniae, sc; read-out: PD50; summary of the method: as §1
Streptococcus pneumoniae [18] = experiment: In vivo efficacy (orally) against Streptococcus pneumoniae SV-1 in mouse protection test; assay type: functional; details: Streptococcus pneumoniae, po; read-out: PD50; summary of the method: as §1

SMILES	Day of first positve reaction (Mus musculus [1])	No. of pos rxns (Mus musculus [2])	ED50 (Escherichia coli [3]) [mg/kg]	ED50 (Escherichia coli [4]) [mg/kg]	MIC (Escherichia coli [5]) [µg/mL]	MIC (Escherichia coli [6]) [µg/mL]	MIC (Enterobacter cloacae) [µg/mL]	MIC (Klebsiella pneumoniae) [µg/mL]	PTD50 (Mus musculus [7]) [mg/kg]	No effect dose (Mus musculus [8]) [mg/kg]	MTD (Mus musculus [9]) [mg/kg]	MIC [10] [µg/mL]	MIC (Pseudomonas aeruginosa) [µg/mL]	MIC (Staphylococcus aureus [11]) [µg/mL]	MIC (Staphylococcus aureus [12]) [µg/mL]	MIC (Enterococcus faecalis) [µg/mL]	MIC (Streptococcus pneumoniae [13]) [µg/mL]	MIC (Streptococcus pyogenes [14]) [µg/mL]	ED50 (Streptococcus pyogenes [15]) [mg/kg]	ED50 (Streptococcus pyogenes [16]) [mg/kg]	further results
NC1CCN(c2cc3c(cc2F)c(=O)c(C(=O)O)cn3C2CC2)CC1	0	0	3.8	18	0.4 (≈ 1.16 µM)	0.4 (≈ 1.16 µM)	0.4 (≈ 1.16 µM)	0.8 (≈ 2.32 µM)	>100	100	100	1.6 (≈ 4.63 µM)	3.1 (≈ 8.98 µM)	1.6 (≈ 4.63 µM)	0.2 (≈ 0.579 µM)	0.8 (≈ 2.32 µM)	0.4 (≈ 1.16 µM)	0.4 (≈ 1.16 µM)	–	–	–
C[C@@H]1CN(c2c(F)cc3c(=O)c(C(=O)O)cn(C4CC4)c3c2C(F)(F)F)CCN1	0	0	1.4	1.6	0.05 (≈ 0.121 µM)	0.1 (≈ 0.242 µM)	0.2 (≈ 0.484 µM)	0.4 (≈ 0.968 µM)	>100	100	100	0.8 (≈ 1.94 µM)	3.1 (≈ 7.5 µM)	0.4 (≈ 0.968 µM)	0.2 (≈ 0.484 µM)	0.8 (≈ 1.94 µM)	0.8 (≈ 1.94 µM)	0.8 (≈ 1.94 µM)	21	23	–
NC1CCN(c2c(F)cc3c(=O)c(C(=O)O)cn(C4CC4)c3c2C(F)(F)F)CC1	0	0	4.5	12.5	0.2 (≈ 0.484 µM)	0.2 (≈ 0.484 µM)	0.2 (≈ 0.484 µM)	0.4 (≈ 0.968 µM)	>100	100	100	0.8 (≈ 1.94 µM)	3.1 (≈ 7.5 µM)	0.1 (≈ 0.242 µM)	0.05 (≈ 0.121 µM)	0.2 (≈ 0.484 µM)	0.2 (≈ 0.484 µM)	0.1 (≈ 0.242 µM)	–	–	–
NC1CCN(c2c(F)cc3c(=O)c(C(=O)O)cn(C4CC4)c3c2F)CC1	2	5	1.2	3.7	0.05 (≈ 0.138 µM)	0.1 (≈ 0.275 µM)	0.1 (≈ 0.275 µM)	0.1 (≈ 0.275 µM)	55	30	100	0.2 (≈ 0.55 µM)	0.8 (≈ 2.2 µM)	0.1 (≈ 0.275 µM)	0.025 (≈ 0.0688 µM)	0.2 (≈ 0.55 µM)	0.4 (≈ 1.1 µM)	0.4 (≈ 1.1 µM)	–	–	ED50 (Streptococcus pneumoniae [17]): 3.6 mg/kg; ED50 (Streptococcus pneumoniae [18]): 15 mg/kg
C[C@@H]1CN(c2c(F)cc3c(=O)c(C(=O)O)cn(C4CC4)c3c2F)CCN1	4	1	0.2	0.7	0.1 (≈ 0.275 µM)	0.025 (≈ 0.0688 µM)	0.025 (≈ 0.0688 µM)	0.025 (≈ 0.0688 µM)	43	<30	30	0.1 (≈ 0.275 µM)	0.4 (≈ 1.1 µM)	0.2 (≈ 0.55 µM)	0.1 (≈ 0.275 µM)	0.4 (≈ 1.1 µM)	0.4 (≈ 1.1 µM)	0.2 (≈ 0.55 µM)	7.2	14	–
CCNCC1CCN(c2cc3c(cc2F)c(=O)c(C(=O)O)cn3C2CC2)C1 (stereo not given)	0	0	2.4	35	0.05 (≈ 0.134 µM)	0.2 (≈ 0.536 µM)	0.4 (≈ 1.07 µM)	0.2 (≈ 0.536 µM)	>100	100	100	0.8 (≈ 2.14 µM)	1.6 (≈ 4.28 µM)	0.4 (≈ 1.07 µM)	0.013 (≈ 0.0348 µM)	0.2 (≈ 0.536 µM)	0.2 (≈ 0.536 µM)	0.05 (≈ 0.134 µM)	4.5	46	–
CC1(CN)CCN(c2c(F)cc3c(=O)c(C(=O)O)cn(C4CC4)c3c2C(F)(F)F)C1 (stereo not given)	0	0	3.1	8.5	0.1 (≈ 0.234 µM)	0.2 (≈ 0.468 µM)	0.2 (≈ 0.468 µM)	0.4 (≈ 0.936 µM)	>100	100	100	0.8 (≈ 1.87 µM)	3.1 (≈ 7.25 µM)	0.05 (≈ 0.117 µM)	0.013 (≈ 0.0304 µM)	0.2 (≈ 0.468 µM)	0.05 (≈ 0.117 µM)	0.05 (≈ 0.117 µM)	–	–	ED50 (Streptococcus pneumoniae [17]): 0.4 mg/kg; ED50 (Streptococcus pneumoniae [18]): 1.1 mg/kg
C[C@@H]1CN(c2cc3c(cc2F)c(=O)c(C(=O)O)cn3C2CC2)CCN1	0	1	0.4	1.2	0.025 (≈ 0.0724 µM)	0.025 (≈ 0.0724 µM)	0.025 (≈ 0.0724 µM)	0.05 (≈ 0.145 µM)	>100	100	100	0.1 (≈ 0.29 µM)	0.4 (≈ 1.16 µM)	0.4 (≈ 1.16 µM)	0.1 (≈ 0.29 µM)	0.4 (≈ 1.16 µM)	0.2 (≈ 0.579 µM)	0.2 (≈ 0.579 µM)	12	39	–
CC1(CN)CCN(c2c(F)cc3c(=O)c(C(=O)O)cn(C4CC4)c3c2F)C1 (stereo not given)	1	5	3	1.8	0.006 (≈ 0.0159 µM)	0.013 (≈ 0.0344 µM)	0.013 (≈ 0.0344 µM)	0.025 (≈ 0.0662 µM)	<30	<30	30	0.05 (≈ 0.132 µM)	0.4 (≈ 1.06 µM)	0.013 (≈ 0.0344 µM)	–	0.006 (≈ 0.0159 µM)	0.003 (≈ 0.00795 µM)	0.003 (≈ 0.00795 µM)	–	–	ED50 (Streptococcus pneumoniae [17]): 0.3 mg/kg; ED50 (Streptococcus pneumoniae [18]): 1.2 mg/kg

From ChEMBL document CHEMBL1125291, “New 8-(trifluoromethyl)-substituted quinolones. The benefits of the 8-fluoro group with reduced phototoxic risk” (1992)
